Measurements reported in publication PMC7572827 (Clinical cancer research : an official journal of the …, 2020).
“And” between values parts separate entries of the source, which are not always exact repeats. Equal entries are not always repeated. “Also recorded” adds a separate entry of the source. Where two headings read alike, the source gives them in different places. One block for each molecule: values may come before it.

How the values were obtained:
[1] = Phase 1b/2a safety: treatment-related adverse events; type: in vivo, human
Outline: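 Open-label, multicenter phase 1b/2 trial in progressive mCRPC patients resistant to abiraterone and/or enzalutamide. Test compound was given orally once daily, starting at 36 mg, with 3+3 escalation up to 144 mg daily. Expansion cohorts received 48 or 96 mg daily. All patients took enzalutamide 160 mg daily, with a 14-day enzalutamide lead-in if not already on it. Cycles were 28 days. Adverse events were graded by CTC v4.0, with assessments weekly in cycles 1–2, every 2 weeks in cycle 3, then every 4 weeks.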

[2] = system: BET inhibitor target genes MYC, IL-8, CCR1, GPR183, IL1RN; assay: Whole blood RNA expression of BET inhibitor target genes; type: in vivo, human
Outline: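 mCRPC patients received the oral test compound once daily plus enzalutamide 160 mg daily. Whole blood RNA was sampled pre-dose and 2, 4, 6 and 24 h after the cycle 1 day 1 dose. Panel: MYC, IL-8, CCR1, GPR183, HEXIM1, IL1RN. Expression change was correlated with parent plus active metabolite exposure: AUC0–2 for MYC and GPR183, AUC0–4 for CCR1, IL1RN and IL-8. Exposure was measured by plasma LC/MS/MS.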

[3] = system: metastatic castration-resistant prostate cancer (mCRPC); type: in vivo, human
MYC and AR-signaling = assay: RNA-seq gene set enrichment analysis of paired metastatic tumor biopsies; type: in vivo, human; conditions: four patients, with enzalutamide, median eight weeks of treatment
mCRPC = conditions: SWITCH phase 2 crossover study; cited from earlier work
[4] = Plasma pharmacokinetics by LC/MS/MS; conditions: steady-state, by ZEN-3694 dose level

Compound: CNc1nc2ncc(-c3c(C)noc3C)cc2n1Cc1ccccc1 [ZEN-3694]
Treatment-related AE all grades, patients: Fatigue ([1]; 36mg QD n=4): 1
Treatment-related AE all grades, patients: Visual symptoms ([1]; 36mg QD n=4): 3
Treatment-related AE all grades, patients: Weight loss & Abnormal WL ([1]; 36mg QD n=4): 1
Treatment-related AE all grades, patients: Constipation ([1]; 48 mg QD n=21): 1
Treatment-related AE all grades, patients: Decreased Appetite ([1]; 48 mg QD n=21): 2
Treatment-related AE all grades, patients: Dysgeusia ([1]; 48 mg QD n=21): 2
Treatment-related AE all grades, patients: Dyspepsia ([1]; 48 mg QD n=21): 1
Treatment-related AE all grades, patients: Fatigue ([1]; 48 mg QD n=21): 8
Treatment-related AE all grades, patients: Nausea ([1]; 48 mg QD n=21): 7
Treatment-related AE all grades, patients: Photopsia ([1]; 48 mg QD n=21): 1
Treatment-related AE all grades, patients: Photosensitivity ([1]; 48 mg QD n=21): 2
Treatment-related AE all grades, patients: Rash maculopapular ([1]; 48 mg QD n=21): 3
Treatment-related AE all grades, patients: Thrombocytopenia ([1]; 48 mg QD n=21): 1
Treatment-related AE all grades, patients: Visual symptoms ([1]; 48 mg QD n=21): 12
Treatment-related AE all grades, patients: Vomiting ([1]; 48 mg QD n=21): 1
Treatment-related AE all grades, patients: Decreased Appetite ([1]; 72mg QD n=6): 1
Treatment-related AE all grades, patients: Diarrhea ([1]; 72mg QD n=6): 1
Treatment-related AE all grades, patients: Dizziness ([1]; 72mg QD n=6): 1
Treatment-related AE all grades, patients: Dysgeusia ([1]; 72mg QD n=6): 0
Treatment-related AE all grades, patients: Fatigue ([1]; 72mg QD n=6): 2
Treatment-related AE all grades, patients: Nausea ([1]; 72mg QD n=6): 3
Treatment-related AE all grades, patients: Taste disorder ([1]; 72mg QD n=6): 1
Treatment-related AE all grades, patients: Thrombocytopenia ([1]; 72mg QD n=6): 2
Treatment-related AE all grades, patients: Visual symptoms ([1]; 72mg QD n=6): 6
Treatment-related AE all grades, patients: Weight loss & Abnormal WL ([1]; 72mg QD n=6): 1
Treatment-related AE all grades, patients: Blood creatinine Increased ([1]; 96mg QD n=31): 3
Treatment-related AE all grades, patients: Constipation ([1]; 96mg QD n=31): 3
Treatment-related AE all grades, patients: Decreased Appetite ([1]; 96mg QD n=31): 10
Treatment-related AE all grades, patients: Diarrhea ([1]; 96mg QD n=31): 5
Treatment-related AE all grades, patients: Dizziness ([1]; 96mg QD n=31): 3
Treatment-related AE all grades, patients: Dysgeusia ([1]; 96mg QD n=31): 10
Treatment-related AE all grades, patients: Dyspepsia ([1]; 96mg QD n=31): 2
Treatment-related AE all grades, patients: Fatigue ([1]; 96mg QD n=31): 13
Treatment-related AE all grades, patients: Nasal congestion ([1]; 96mg QD n=31): 3
Treatment-related AE all grades, patients: Nausea ([1]; 96mg QD n=31): 17
Treatment-related AE all grades, patients: Photopsia ([1]; 96mg QD n=31): 3
Treatment-related AE all grades, patients: Photosensitivity ([1]; 96mg QD n=31): 3
Treatment-related AE all grades, patients: Rash ([1]; 96mg QD n=31): 3
Treatment-related AE all grades, patients: Rash maculopapular ([1]; 96mg QD n=31): 1
Treatment-related AE all grades, patients: Taste disorder ([1]; 96mg QD n=31): 3
Treatment-related AE all grades, patients: Thrombocytopenia ([1]; 96mg QD n=31): 6
Treatment-related AE all grades, patients: Vision blurred ([1]; 96mg QD n=31): 2
Treatment-related AE all grades, patients: Visual symptoms ([1]; 96mg QD n=31): 17
Treatment-related AE all grades, patients: Vomiting ([1]; 96mg QD n=31): 3
Treatment-related AE all grades, patients: Weight loss & Abnormal WL ([1]; 96mg QD n=31): 3
Dose-limiting toxicity ([1]; 96 mg/day dose level, Grade 3 nausea, cycle 1): One patient
Treatment-related AE all grades, patients: Decreased Appetite ([1]; 120mg QD N=4): 3
Treatment-related AE all grades, patients: Dysgeusia ([1]; 120mg QD N=4): 1
Treatment-related AE all grades, patients: Fatigue ([1]; 120mg QD N=4): 3
Treatment-related AE all grades, patients: Nausea ([1]; 120mg QD N=4): 3
Treatment-related AE all grades, patients: Vision blurred ([1]; 120mg QD N=4): 1
Treatment-related AE all grades, patients: Visual symptoms ([1]; 120mg QD N=4): 4
Treatment-related AE all grades, patients: Vomiting ([1]; 120mg QD N=4): 1
Treatment-related AE all grades, patients: Weight loss & Abnormal WL ([1]; 120mg QD N=4): 1
Patients requiring dose reduction and/or discontinuation ([1]; 120 mg/day): 75%
Treatment-related AE all grades, patients: Decreased Appetite ([1]; 144mg QD N=3): 2
Treatment-related AE all grades, patients: Dysgeusia ([1]; 144mg QD N=3): 3
Treatment-related AE all grades, patients: Fatigue ([1]; 144mg QD N=3): 1
Treatment-related AE all grades, patients: Nausea ([1]; 144mg QD N=3): 2
Treatment-related AE all grades, patients: Rash maculopapular ([1]; 144mg QD N=3): 1
Treatment-related AE all grades, patients: Thrombocytopenia ([1]; 144mg QD N=3): 1
Treatment-related AE all grades, patients: Visual symptoms ([1]; 144mg QD N=3): 2
Treatment-related AE all grades, patients: Weight loss & Abnormal WL ([1]; 144mg QD N=3): 2
Patients requiring dose reduction and/or discontinuation ([1]; 144 mg/day): 100%
Treatment-related AE all grades, patients: Blood creatinine Increased ([1]; 6Dmg QD n=6): 2
Treatment-related AE all grades, patients: Decreased Appetite ([1]; 6Dmg QD n=6): 2
Treatment-related AE all grades, patients: Dysgeusia ([1]; 6Dmg QD n=6): 0
Treatment-related AE all grades, patients: Fatigue ([1]; 6Dmg QD n=6): 1
Treatment-related AE all grades, patients: Nausea ([1]; 6Dmg QD n=6): 2
Treatment-related AE all grades, patients: Taste disorder ([1]; 6Dmg QD n=6): 1
Treatment-related AE all grades, patients: Thrombocytopenia ([1]; 6Dmg QD n=6): 1
Treatment-related AE all grades, patients: Visual symptoms ([1]; 6Dmg QD n=6): 4
Treatment-related AE all grades, patients: Blood creatinine Increased ([1]; TOTAL n=75): 5 (6.7) n (%)
Treatment-related AE all grades, patients: Constipation ([1]; TOTAL n=75): 4 (5.3) n (%)
Treatment-related AE all grades, patients: Decreased Appetite ([1]; TOTAL n=75): 20 (26.7) n (%)
Treatment-related AE all grades, patients: Diarrhea ([1]; TOTAL n=75): 6(8) n (%)
Treatment-related AE all grades, patients: Dizziness ([1]; TOTAL n=75): 4 (5.3) n (%)
Treatment-related AE all grades, patients: Dysgeusia ([1]; TOTAL n=75): 16 (21.3) n (%)
Treatment-related AE all grades, patients: Dyspepsia ([1]; TOTAL n=75): 3(4) n (%)
Treatment-related AE all grades, patients: Fatigue ([1]; TOTAL n=75): 29 (38.7) n (%)
Treatment-related AE all grades, patients: Nasal congestion ([1]; TOTAL n=75): 3(4) n (%)
Treatment-related AE all grades, patients: Nausea ([1]; TOTAL n=75): 34 (45.3) n (%)
Treatment-related AE all grades, patients: Photopsia ([1]; TOTAL n=75): 4 (5.3) n (%)
Treatment-related AE all grades, patients: Photosensitivity ([1]; TOTAL n=75): 5 (6.7) n (%)
Treatment-related AE all grades, patients: Rash ([1]; TOTAL n=75): 3(4) n (%)
Treatment-related AE all grades, patients: Rash maculopapular ([1]; TOTAL n=75): 5 (6.7) n (%)
Treatment-related AE all grades, patients: Taste disorder ([1]; TOTAL n=75): 5 (6.7) n (%)
Treatment-related AE all grades, patients: Thrombocytopenia ([1]; TOTAL n=75): 11 (14.7) n (%)
Treatment-related AE all grades, patients: Vision blurred ([1]; TOTAL n=75): 3(4) n (%)
Treatment-related AE all grades, patients: Visual symptoms ([1]; TOTAL n=75): 48 (64) n (%)
Treatment-related AE all grades, patients: Vomiting ([1]; TOTAL n=75): 5 (6.7) n (%)
Treatment-related AE all grades, patients: Weight loss & Abnormal WL ([1]; TOTAL n=75): 8(10.7) n (%)
Maximum tolerated dose ([1]; ZEN-3694 36 to 144 mg daily with enzalutamide 160 mg daily): without reaching an MTD; also recorded: not reached
Patients requiring dose reduction and/or treatment discontinuation due to adverse events ([1]; all dose levels, 24/75): 32%
Patients with Grade ≥ 3 treatment-related adverse event ([1]; all dose levels, n=75, with enzalutamide): 18.7%
Patients requiring dose reduction and/or discontinuation ([1]; doses from 36 mg – 96 mg/day): 10%−35%
Recommended phase 2 dose ([1]; in combination with enzalutamide): 96 mg/day
Grade ≥ 3 nausea ([1]; n=75, with enzalutamide): 4%
Patients discontinued for adverse event ([1]; nine patients): 12%
Mean difference in whole blood RNA expression of BETi targets ([2]; 4 hours post-ZEN-3694 dose, p ≤ 0.0001): up to 4 fold
Decrease in whole blood mRNA levels of BET inhibitor target genes MYC, IL-8, CCR1, GPR183, IL1RN ([2]; dose-dependent, post-C1D1 dose): 2–4 fold
Dose level at which decrease in BET inhibitor target gene expression plateaus ([2]; in vivo): ≥ 96 mg
Duration of decrease in whole blood mRNA levels of BET inhibitor target genes ([2]; in vivo): at least 8 hours
Patients remaining on treatment without progression at data cut-off ([3]; 7 patients): 9%
Patients on treatment greater than 24 months without progression ([3]; four patients): 5%
Median time to progression (TTP) ([3]; higher canonical AR transcriptional activity in baseline biopsy): 19 weeks
Composite median radiographic or clinical progression-free survival ([3]; overall cohort): 5.5 months
Median radiographic progression-free survival (rPFS) ([3]; overall cohort, with enzalutamide): 9.0 months and 9 months
Median rPFS ([3]; patients that had progressed on abiraterone): 7.8 months
Median rPFS ([3]; primary resistance to prior first-line AR targeted therapy, progression within 6 months, N = 12): 10.6 months
Composite median PFS ([3]; primary resistance, progression within 16 weeks, N = 5): 10.6 months
Composite median radiographic or clinical progression-free survival ([3]; prior progression on abiraterone): 5.5 months
Median rPFS ([3]; radiographic progression at study entry): 7.8 months
Median rPFS ([3]; serum PSA consistently rose beyond 12 weeks, N = 21): 7.2 months
Median rPFS ([3]; tumors with high AR activity): 4.3 months
Median rPFS ([3]; tumors with low AR score): 10.4 months
Median TTP ([3]; without aggressive variant clinical features, p = 0.24): 5.5 months
Gene set enrichment, on-treatment versus baseline tumor biopsies (MYC and AR-signaling): down-regulation of expression of MYC and AR-signaling

Compound: C[C@]12CC[C@H](O)CC1=CC[C@@H]1[C@@H]2CC[C@]2(C)C(c3cccnc3)=CC[C@@H]12 [abiraterone]
Median PFS, second line (mCRPC): 1.7 months

Impact of ZEN-3694 on concentration [4]: no significant impact
Compound: CNC(=O)c1ccc(N2C(=S)N(c3ccc(C#N)c(C(F)(F)F)c3)C(=O)C2(C)C)cc1F [enzalutamide]
Median PFS, second line (mCRPC): 3.5 months
